Measured values taken from ChEMBL document CHEMBL1153617, “Synthesis of new acridines and hydrazones derived from cyclic beta-diketone for cytotoxic and antiviral evaluation” (2009).

Columns and labels:
Set-up in all cases: scale not given: the % may be the effect or the level left
Hepatovirus A [1] = test: Antiviral activity against HAV MBB in human HepG2 cells assessed as reduction in viral titer at 10 ug/ml by plaque reduction assay; format: functional, Human hepatitis A virus Hu/Northern Africa/MBB/1978
Procedure, shortened: (§1)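 HAV pre-mixed with compound (10 or 20 µg/10⁵ cells; virus at 10⁴ PFU/ml final), held overnight at 4 °C. Mixture inoculated onto HepG2 monolayers grown 2 days at 37 °C, then 1 h contact. Overlay of MEM with 1% agarose, incubated at 37 °C until plaques formed. Formalin-fixed, crystal violet-stained. Plaques counted; % reduction calculated against untreated virus control.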

Hepatovirus A [2] = test: Antiviral activity against HAV MBB in human HepG2 cells assessed as reduction in viral titer at 20 ug/ml by plaque reduction assay; format: functional, Human hepatitis A virus Hu/Northern Africa/MBB/1978; procedure, shortened: as §1
HepG2 = test: Cytotoxicity against human HepG2 cells assessed as reduction in cell growth at 10 umol/ml after 24 hrs by MTT assay relative to control; format: functional
Procedure, shortened: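 HepG2 grown in RPMI-1640 with 10% FCS. Cells taken at ~80% confluence, seeded 3×10³/well, incubated overnight at 37 °C, 5% CO₂. Compound exposure 24 h. Then PBS wash and MTT (0.5 mg/ml) for 4 h. Crystals dissolved in DMSO, OD read at 570 nm (reference 690 nm). Reported as % reduction in cell growth versus untreated control.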

SMILES	Activity (Hepatovirus A [1]) [%]	Activity (Hepatovirus A [2]) [%]	Activity (HepG2) [%]
CC1(C)CC(=O)C=C(NCc2nnc(Nc3ccccc3)s2)C1	45.2	49	–
CC1(C)CC(=O)C=C(NCC(=O)N/N=C\c2ccc(O)cc2)C1	9.4	15	40.32
CC1(C)CC(=O)C=C(NCC(=O)N/N=C\c2ccc(Br)cc2)C1	43.3	27.3	40.06
COc1ccc(/C=N\NC(=O)CNC2=CC(=O)CC(C)(C)C2)cc1	24.5	36.2	16.99
CC1(C)CC(=O)C=C(NCC(=O)NNC(=S)Nc2ccccc2)C1	18.8	39.6	54.84
CCOC(=O)CN1C2=C(C(=O)CC(C)(C)C2)C(c2ccc(O)cc2)C2=C1CC(C)(C)CC2=O	30.1	48.1	54.7
CCOC(=O)CN1C2=C(C(=O)CC(C)(C)C2)C(c2ccc(OC)cc2)C2=C1CC(C)(C)CC2=O	24.5	45.2	37.99
CC1(C)CC(=O)C=C(NCC(=O)NN)C1	33.9	34.9	57.4
CCOC(=O)CNC1=CC(=O)CC(C)(C)C1	5.6	15	50
CC1(C)CC(=O)C=C(NCC(=O)N/N=C\c2ccc(Cl)cc2)C1	57.5	60.3	–
CC1(C)CC(=O)C=C(NCC(=O)NNC(=O)NCCCl)C1	42.4	40.5	58.29
CCOC(=O)CN1C2=C(C(=O)CC(C)(C)C2)C(c2ccc(Cl)cc2)C2=C1CC(C)(C)CC2=O	30.1	47.1	54.14
CCOC(=O)CN1C2=C(C(=O)CC(C)(C)C2)C(c2ccccc2)C2=C1CC(C)(C)CC2=O	37.7	60.3	3.32
CCOC(=O)CN1C2=C(C(=O)CC(C)(C)C2)C(c2ccc(Br)cc2)C2=C1CC(C)(C)CC2=O	47.1	52.8	49.17
CC1(C)CC(=O)C=C(NCc2nnc(S)n2-c2ccccc2)C1	28.3	30.1	35.64
CC1(C)CC(=O)C=C(NCC(=O)N/N=C\c2ccc([N+](=O)[O-])cc2)C1	39.6	43.3	–
CC1(C)CC(=O)C=C(NCC(=O)N/N=C\c2ccccc2)C1	56.6	58.4	–
NC12CC3CC(CC(C3)C1)C2 [AMANTADINE]	30.1	45.2	–
